Columns and labels:
[1] = test system: DU-145; experiment: Growth inhibition of human DU145 cells after 48 hrs; format: functional; conditions: DU-145, 48 h
Method in brief: (§1)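 NCI-60 human tumour cell line panel screen run at the US National Cancer Institute under its standard cytotoxicity protocol. It covers leukaemia, NSCLC, colon, CNS, melanoma, ovarian, renal, prostate and breast lines. An initial single-dose test was followed by five-dose testing with 48 h compound exposure.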

[2] = test system: NCI-H322M; experiment: Growth inhibition of human NCI-H322M cells after 48 hrs; format: functional; method in brief: as §1
[3] = test system: MDA-MB-435; experiment: Growth inhibition of human MDA-MB-435 cells after 48 hrs; format: functional; conditions: MDA-MB-435, 48 h; method in brief: as §1
[4] = test system: MCF7; experiment: Cytotoxicity against human MCF7 cells assessed as cell viability after 24 hrs incubation by MTT assay; format: functional, cell-based; conditions: MCF7, 24 h
Method in brief: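 Cell lines came from DSMZ; primary human fibroblasts served as non-cancer controls. Cells were grown in medium with 10% FCS, seeded at 50,000 cells/ml, and grown 2 days at 37 °C, 10% CO2. Serial dilutions were then added for 24 h. MTT (final 0.5 mg/ml) was added for 2 h. Formazan was pelleted, PBS-washed, dissolved in isopropanol/0.4% HCl and read at 590 nm. Two parallel experiments were run. IC50 was taken as the concentration giving 50% of untreated-control absorbance.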

[5] = test system: KM12; experiment: Growth inhibition of human KM12 cells after 48 hrs; format: functional; conditions: KM12, 48 h; method in brief: as §1
[6] = Growth inhibition of human OVCAR8 cells after 48 hrs; format: functional; conditions: OVCAR-8, 48 h; method in brief: as §1
[7] = Growth inhibition of human UACC62 cells after 48 hrs; format: functional; conditions: UACC-62, 48 h
Method in brief: (§2)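 Run by the NCI 58-cell-line screen under its standard cytotoxicity protocol. Compounds were first tested at a single dose, then at five doses. Cells were exposed to compound for 48 h.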

[8] = test system: HL-60(TB); experiment: Growth inhibition of human HL-60(TB) cells after 48 hrs; format: functional; conditions: HL-60, 48 h; method in brief: as §1
[9] = test system: Saccharomyces cerevisiae; experiment: Antimicrobial activity against Saccharomyces cerevisiae assessed as inhibition at 20 ug/6 mm disk after 1 to 2 days by agar diffusion assay; format: functional
Method in brief: (§3)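 Standard agar diffusion: 6-mm paper disks loaded with 20 µg of compound were placed on inoculated plates. Inhibition-zone diameter (mm) was read after 1 and 2 days of growth.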

[10] = test system: SN12C; experiment: Growth inhibition of human SN12C cells after 48 hrs; format: functional; method in brief: as §2
[11] = test system: MCF7; experiment: Growth inhibition of human MCF7 cells after 48 hrs; format: functional; conditions: MCF7, 48 h; method in brief: as §1
[12] = test system: MDA-MB-468; experiment: Growth inhibition of human MDA-MB-468 cells after 48 hrs; format: functional; conditions: MDA-MB-468, 48 h; method in brief: as §1
[13] = Growth inhibition of human RPMI8226 cells after 48 hrs; format: functional; conditions: RPMI-8226, 48 h; method in brief: as §1
[14] = test system: U-251; experiment: Growth inhibition of human U251 cells after 48 hrs; format: functional; conditions: U-251, 48 h; method in brief: as §2
[15] = test system: Escherichia coli; experiment: Antimicrobial activity against Escherichia coli tolC assessed as inhibition at 20 ug/6 mm disk after 1 to 2 days by agar diffusion assay; format: functional; method in brief: as §3
[16] = Growth inhibition of human UACC257 cells after 48 hrs; format: functional; conditions: UACC-257, 48 h; method in brief: as §2
[17] = test system: SK-MEL-28; experiment: Growth inhibition of human SK-MEL-28 cells after 48 hrs; format: functional; conditions: SK-MEL-28, 48 h; method in brief: as §1
[18] = Growth inhibition of human UO31 cells after 48 hrs; format: functional; conditions: UO-31, 48 h; method in brief: as §2
[19] = test system: MDA-MB-231; experiment: Growth inhibition of human MDA-MB-231 cells after 48 hrs; format: functional; conditions: MDA-MB-231, 48 h; method in brief: as §1
[20] = Lipophilicity, log K of the compound by HPLC analysis
[21] = test system: Klebsiella pneumoniae; experiment: Antimicrobial activity against Klebsiella pneumoniae assessed as inhibition at 20 ug/6 mm disk after 1 to 2 days by agar diffusion assay; format: functional; method in brief: as §3
[22] = test system: NCI-H23; experiment: Growth inhibition of human NCI-H23 cells after 48 hrs; format: functional; conditions: NCI-H23, 48 h; method in brief: as §1
[23] = Growth inhibition of human COLO205 cells after 48 hrs; format: functional; conditions: COLO 205, 48 h; method in brief: as §1
[24] = test system: CAKI-1; experiment: Growth inhibition of human CAKI-1 cells after 48 hrs; format: functional; conditions: CAKI-1, 48 h; method in brief: as §1
[25] = test system: NCI-H460; experiment: Growth inhibition of human NCI-H460 cells after 48 hrs; format: functional; conditions: NCI-H460, 48 h; method in brief: as §1
[26] = test system: Pseudomonas aeruginosa; experiment: Antimicrobial activity against Pseudomonas aeruginosa assessed as inhibition at 20 ug/6 mm disk after 1 to 2 days by agar diffusion assay; format: functional; method in brief: as §3
[27] = Growth inhibition of human PC3 cells after 48 hrs; format: functional; conditions: PC-3, 48 h; method in brief: as §1
[28] = test system: SF-268; experiment: Growth inhibition of human SF268 cells after 48 hrs; format: functional; conditions: SF-268, 48 h; method in brief: as §1
[29] = test system: HOP-62; experiment: Growth inhibition of human HOP62 cells after 48 hrs; format: functional; conditions: HOP-62, 48 h; method in brief: as §1
[30] = Growth inhibition of human MOLT4 cells after 48 hrs; format: functional; conditions: MOLT-4, 48 h; method in brief: as §1
[31] = Growth inhibition of human HCT116 cells after 48 hrs; format: functional; conditions: HCT-116, 48 h; method in brief: as §1
[32] = test system: M14; experiment: Growth inhibition of human M14 cells after 48 hrs; format: functional; conditions: M14, 48 h; method in brief: as §1
[33] = read-out: pLC50 (the source's name) (converted)

## CC1=C(SCCC(=O)OCC(=O)NCCC[Te]c2ccccc2)C(=O)c2ccccc2C1=O
[1]
  GI50: 3.31 µM
  LC50: 33.9 µM
[1]; read-out: pTGI (converted)
  TGI: 9.12 µM
[2]
  GI50: 2.88 µM
[2]; [33]
  CC50: 83.2 µM
[2]; read-out: pTGI (converted)
  TGI: 12.6 µM
[3]
  GI50: 4.27 µM
[3]; [33]
  CC50: 57.5 µM
[3]; read-out: pTGI (converted)
  TGI: 15.8 µM
[4]
  IC50: 12 µM
[5]
  GI50: 3.63 µM
[5]; [33]
  CC50: 52.5 µM
[5]; read-out: pTGI (converted)
  TGI: 12.6 µM
[6]
  GI50: 2.75 µM
  LC50: 51.3 µM
[6]; read-out: pTGI (converted)
  TGI: 11.5 µM
[7]
  GI50: 1.86 µM
[7]; [33]
  CC50: 13.5 µM
[7]; read-out: pTGI (converted)
  TGI: 4.57 µM
[8]
  GI50: 2.57 µM
[8]; [33]
  CC50: > 100 µM
[8]; read-out: pTGI (converted)
  TGI: 7.24 µM
[9]
  diameter of the inhibition zone (DIZ): 0 mm
[10]
  GI50: 1.86 µM
  LC50: 31.6 µM
[10]; read-out: pTGI (converted)
  TGI: 6.17 µM
[11]
  GI50: 2.95 µM
  LC50 (concentration killing 50% of cells): 57.5 µM
[11]; read-out: pTGI (converted)
  TGI: 12.3 µM
[12]
  GI50: 1.66 µM
  LC50: 7.08 µM
[12]; read-out: pTGI (converted)
  TGI: 3.39 µM
[13]
  GI50: 2.57 µM
[13]; [33]
  CC50: > 100 µM
[13]; read-out: pTGI (converted)
  TGI: 9.33 µM
[14]
  GI50: 3.16 µM
[14]; [33]
  CC50: 45.7 µM
[14]; read-out: pTGI (converted)
  TGI: 11.5 µM
[15]
  diameter of the inhibition zone (DIZ): 11 mm
[16]
  GI50: 2.75 µM
[16]; [33]
  CC50: 32.4 µM
[16]; read-out: pTGI (converted)
  TGI: 7.94 µM
[17]
  GI50: 2.29 µM
[17]; [33]
  CC50: 17.8 µM
[17]; read-out: pTGI (converted)
  TGI: 5.5 µM
[18]
  GI50: 1.86 µM
  LC50: 36.3 µM
[18]; read-out: pTGI (converted)
  TGI: 9.55 µM
[19]
  GI50: 1.86 µM
  LC50: 9.55 µM
[19]; read-out: pTGI (converted)
  TGI: 4.27 µM
[20]
  log K: -0.56
[21]
  diameter of the inhibition zone (DIZ): 13 mm
[22]
  GI50: 2.29 µM
[22]; [33]
  CC50: 44.7 µM
[22]; read-out: pTGI (converted)
  TGI: 7.41 µM
[23]
  GI50: 1.91 µM
[23]; [33]
  CC50: 8.91 µM
[23]; read-out: pTGI (converted)
  TGI: 4.17 µM
[24]
  GI50: 2.95 µM
  LC50: 39.8 µM
[24]; read-out: pTGI (converted)
  TGI: 11.2 µM
[25]
  GI50: 1.32 µM
[25]; [33]
  CC50: 51.3 µM
[25]; read-out: pTGI (converted)
  TGI: 4.17 µM
[26]
  diameter of the inhibition zone (DIZ): 12 mm
[27]
  GI50: 2.4 µM
  LC50: 42.7 µM
[27]; read-out: pTGI (converted)
  TGI: 12 µM
[28]
  GI50: 3.02 µM
[28]; [33]
  CC50: 37.2 µM
[28]; read-out: pTGI (converted)
  TGI: 9.55 µM
[29]
  GI50: 1.91 µM
[29]; [33]
  CC50: 23.4 µM
[29]; read-out: pTGI (converted)
  TGI: 5.5 µM
[30]
  GI50: 3.16 µM
[30]; [33]
  CC50: > 100 µM
[30]; read-out: pTGI (converted)
  TGI: 9.77 µM
[31]
  GI50: 1.66 µM
[31]; [33]
  CC50: 11.5 µM
[31]; read-out: pTGI (converted)
  TGI: 4.17 µM
[32]
  GI50: 2.04 µM
[32]; [33]
  CC50: 17 µM
[32]; read-out: pTGI (converted)
  TGI: 5.13 µM

Source: ChEMBL document CHEMBL3351600, “Sulfur, selenium and tellurium pseudopeptides: synthesis and biological evaluation” (Bioorg Med Chem, 2014)
